Reference: ChEMBL document CHEMBL1129459, “Studies on disease-modifying antirheumatic drugs: synthesis of novel quinoline and quinazoline derivatives and their anti-inflammatory effect” (1996)

Legend:
Format in all cases: functional
Rattus norvegicus [1] = assay: Inhibitory effect of 12.5 mg/Kg orally administered compound against swelling of right hand paw as a measure of anti-inflammatory activity; conditions: po
Rattus norvegicus [2] = assay: Inhibition of adjuvant induced swelling of rat right hind paw by 50 mg/kg p.o. administration.; conditions: route oral
Rattus norvegicus [3] = organism: Rattus norvegicus; assay: Effective dose of compound to inhibit the rat's left hand paw swelling by 50%.
Summary of the method: (§1)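 Adjuvant arthritis in male Lewis rats, 7 weeks old, n = 7. Rats were sensitized intradermally in the right hind plantar site with 0.05 mL of 0.5% killed M. tuberculosis H37 RA in liquid paraffin. Compound in 0.5% methylcellulose was given p.o. once daily for 14 days, starting day 0. Left hind paw volume was measured on days 0 and 14. ED50 came from linear regression across three or four doses.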

Rattus norvegicus [4] = organism: Rattus norvegicus; assay: Bone resorption inhibitory effect was evaluated as calcium released from bone into medium at 30 uM compound concentration, expressed as percent of control; set-up: scale not given: the % may be the effect or the level left
Summary of the method: (§2)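 Rat fetal long-bone (Raisz) assay. A pregnant Sprague–Dawley rat received 50 µCi 45Ca s.c. on gestation day 18. Fetal humeri (radii and ulnae) were taken the next day and cleaned of connective tissue and cartilage. Bones were preincubated 24 h at 37 °C, 5% CO2, in BGJb medium with 2 mg/mL BSA. They were then cultured 2 days with compound at 10 or 30 µM final. Read-out was 45Ca released/(released + bone-retained) ×100, mean of five bones, as % of untreated same-litter controls.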

Rattus norvegicus [5] = organism: Rattus norvegicus; assay: Effective dose to inhibit the rat's left hand paw swelling by 50%.; summary of the method: as §1
Rattus norvegicus [6] = organism: Rattus norvegicus; assay: Bone resorption inhibitory effect was evaluated as calcium released from bone into medium at 10 uM compound concentration, expressed as percent of control; set-up: scale not given: the % may be the effect or the level left; summary of the method: as §2
Rattus norvegicus [7] = organism: Rattus norvegicus; assay: Bone resorption inhibitory effect was evaluated as calcium released from bone into medium at 25 uM compound concentration, expressed as percent of control; set-up: scale not given: the % may be the effect or the level left

CCOC(=O)c1c(CCCn2cncn2)nc2cc(OC)c(OC)cc2c1-c1ccc(OC)c(OC)c1
inhibition in vivo at 12.5 mg/kg (Rattus norvegicus [1]): < 50%

CCOC(=O)c1c(CSc2nccn2C)nc2cc(OC)c(OC)cc2c1-c1ccc(C)cc1
inhibition in vivo at 50 mg/kg (Rattus norvegicus [2]): 67%

CCOC(=O)c1c(CSc2nccn2C)nc2cc(OC)c(OC)cc2c1-c1ccc(OC)c(OC)c1
inhibition in vivo at 50 mg/kg (Rattus norvegicus [2]): 60%
ED50 (Rattus norvegicus [3]): 25 mg/kg
Activity (Rattus norvegicus [4]): 57%

CCOC(=O)c1c(CSc2nncn2C)nc2cc(OC)c(OC)cc2c1-c1ccc(OC)c(OC)c1
inhibition in vivo at 50 mg/kg (Rattus norvegicus [2]): 66%
ED50 (Rattus norvegicus [3]): 11.6 mg/kg

CCOC(=O)c1c(CSc2nccn2C)nc2cc(OC)c(OC)cc2c1-c1ccc2c(c1)OCO2
inhibition in vivo at 50 mg/kg (Rattus norvegicus [2]): 63%

CCOC(=O)c1c(CCc2nccn2C)nc2cc(OC)c(OC)cc2c1-c1ccc(OC)c(OC)c1
inhibition in vivo at 50 mg/kg (Rattus norvegicus [2]): 75%
ED50 (Rattus norvegicus [5]): 14.7 mg/kg

CCOC(=O)c1c(CSc2nccn2C)nc2cc(OC)c(OC)cc2c1-c1ccc(OC)cc1
inhibition in vivo at 50 mg/kg (Rattus norvegicus [2]): 64%

CCOC(=O)c1c(CSc2nccn2C)nc2ccccc2c1-c1ccc(OC)c(OC)c1
inhibition in vivo at 50 mg/kg (Rattus norvegicus [2]): 33%

COc1ccc(-c2nc(CCc3nccn3C)nc3cc(OC)c(OC)cc23)cc1OC
inhibition in vivo at 50 mg/kg (Rattus norvegicus [2]): 71%

COc1ccc(-c2nc(CSc3nccn3C)nc3cc(OC)c(OC)cc23)cc1OC
inhibition in vivo at 50 mg/kg (Rattus norvegicus [2]): < 50%

COc1ccc(-c2nc(Cn3ccnc3C)nc3cc(OC)c(OC)cc23)cc1OC
inhibition in vivo at 12.5 mg/kg (Rattus norvegicus [1]): < 50%

CCOC(=O)c1c(CSc2nccn2C)nc2cc3c(cc2c1-c1ccc(OC)c(OC)c1)OCCO3
Activity (Rattus norvegicus [6]): 66%
inhibition in vivo at 50 mg/kg (Rattus norvegicus [2]): 56%

CCOC(=O)c1c(CS(=O)(=O)c2nccn2C)nc2cc(OC)c(OC)cc2c1-c1ccc(OC)c(OC)c1
inhibition in vivo at 50 mg/kg (Rattus norvegicus [2]): 56%

CCOC(=O)c1c(C[S+]([O-])c2nccn2C)nc2cc(OC)c(OC)cc2c1-c1ccc(OC)c(OC)c1 (centres undefined)
ED50 (Rattus norvegicus [5]): 6.5 mg/kg
inhibition in vivo at 12.5 mg/kg (Rattus norvegicus [1]): 73%

CCOC(=O)c1c(Cn2ccnc2C)nc2cc(OC)c(OC)cc2c1-c1ccc(OC)c(OC)c1
inhibition in vivo at 12.5 mg/kg (Rattus norvegicus [1]): 55%

CCOC(=O)c1c(CSc2ncc[nH]2)nc2cc(OC)c(OC)cc2c1-c1ccc(OC)c(OC)c1
inhibition in vivo at 50 mg/kg (Rattus norvegicus [2]): 60%

CCOC(=O)c1c(CSc2nccn2C)nc2cc(OCC)c(OCC)cc2c1-c1ccc(OC)c(OC)c1
inhibition in vivo at 50 mg/kg (Rattus norvegicus [2]): 59%

CCOC(=O)c1c(Cn2ccnc2)nc2cc(OC)c(OC)cc2c1-c1ccc(OC)c(OC)c1
ED50 (Rattus norvegicus [5]): 7.7 mg/kg
inhibition in vivo at 12.5 mg/kg (Rattus norvegicus [1]): 70%

CCOC(=O)c1c(Cn2ccnc2CC)nc2cc(OC)c(OC)cc2c1-c1ccc(OC)c(OC)c1
ED50 (Rattus norvegicus [5]): 9.1 mg/kg

CCOC(=O)c1c(Cn2cncn2)nc2cc(OC)c(OC)cc2c1-c1ccc(OC)c(OC)c1
ED50 (Rattus norvegicus [5]): 2.6 mg/kg
inhibition in vivo at 12.5 mg/kg (Rattus norvegicus [1]): 65%
Activity (Rattus norvegicus [4]): 59%

CCOC(=O)c1c(CSc2nccn2C)nc2cc(OC)c(OC)cc2c1-c1ccc(Cl)cc1
inhibition in vivo at 50 mg/kg (Rattus norvegicus [2]): 41%

CCOC(=O)c1c(CSc2nccn2C)nc2cc(OC)c(OC)cc2c1-c1ccccc1
inhibition in vivo at 50 mg/kg (Rattus norvegicus [2]): 31%

CCOC(=O)c1c(CSc2nccn2CC)nc2cc(OC)c(OC)cc2c1-c1ccc(OC)c(OC)c1
inhibition in vivo at 50 mg/kg (Rattus norvegicus [2]): 51%

COc1cc2c(OC)c3c(c(-c4ccc5c(c4)OCO5)c2cc1OC)C(=O)OC3 [JUSTICIDIN A]
inhibition in vivo at 50 mg/kg (Rattus norvegicus [2]): 10%
Activity (Rattus norvegicus [7]): 48%

CCOC(=O)c1c(CSc2nccn2C)nc2ccc(OC)cc2c1-c1ccc(OC)cc1
Activity (Rattus norvegicus [6]): 66%
inhibition in vivo at 50 mg/kg (Rattus norvegicus [2]): 45%

COc1ccc(-c2nc(Cn3cncn3)nc3cc(OC)c(OC)cc23)cc1OC
inhibition in vivo at 12.5 mg/kg (Rattus norvegicus [1]): < 50%

COC(=O)c1c(CSc2nccn2C)nc2cc(OC)c(OC)cc2c1-c1ccc(OC)c(OC)c1
Activity (Rattus norvegicus [6]): 46%
inhibition in vivo at 50 mg/kg (Rattus norvegicus [2]): 67%
